Reference: PubChem BioAssay
Active and inactive are the calls of the source.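 Rule for the calls, unless noted: active = viability increase at or above a cutoff of the median across tested compounds plus 3 SD (cut at about 8.5% in these data, passing the limit was not always enough); inconclusive = some gains above the cutoff, reason not given; inactive = the rest.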

Experiment: Restrictive medium S. cerevisiae growth inhibition, OD615, pilot screen of yeast lifespan reduction project, restrictive growth control (AID 706;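 active = growth inhibition above a set limit, 3 SD over mean compound inhibition, in both replicates, cut at about 43% in these data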;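 note: modified DeaD lifespan yeast strain shifted to restrictive glucose medium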)
Details: OD615, 48 h, at 10 µM, stronger effect = higher value
In short: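 System: Engineered S. cerevisiae DeaD strain | Buffer or medium: Glucose-based CSMM-D restrictive medium | Schedule: 4 h pre-incubation, 48 h exposure at 30 °C | Technique: Optical density at 615 nm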

| Structure (SMILES) | growth inhibition |
| --- | --- |
| Cc1ccccc1CSc1nnc(Cn2c(=O)sc3ccccc32)n1C | 11.4% (inactive) |
| O=C(NCc1ccccn1)C1CC(=O)N(C2CCCC2)C1 (stereo not drawn) | 4.21% (inactive) |
| COc1ccccc1NC(=O)C1=C(C)NC(=O)NC1c1cccc(OC)c1OC (stereo not drawn) | 2.57% (inactive) |
| CCOC(=O)C1CCCN(C(=O)c2cn(CC)c3ccc(S(=O)(=O)N(C)C)cc3c2=O)C1 (stereo not drawn) | -15.5% (inactive) |
| CCCOC(=O)CSC1=C(C#N)C(c2ccccc2Cl)CC(=O)N1 (stereo not drawn) | -25.7% (inactive) |
| COc1ccc(S(=O)(=O)Cc2ccc(C(=O)N3CCCC3)o2)cc1 | -2.15% (inactive) |
| CC(C)n1c(CCCO)nc2ccccc21 | -5.23% (inactive) |
| Cn1c(SCc2nc3ccccc3[nH]2)nnc1-c1cccnc1 | 24.8% (inactive) |
| O=C(NC1CCCCC1)C1CCN(S(=O)(=O)c2cccc3cccnc23)CC1 | -0.575% (inactive) |
| Cc1cc(OCc2ccc(F)cc2)nc(-c2ccccc2O)n1 | -3.18% (inactive) |
| CCC(=O)N=c1sc2cc(F)cc(F)c2n1C | -7.75% (inactive) |
| CCOc1ccc(C2CC(=O)NC(SC)=C2C#N)cc1 (stereo not drawn) | -15.5% (inactive) |
| COc1cc(OC)cc(-c2cc3nc(C)c(CCC(=O)O)c(C)n3n2)c1 | -1.06% (inactive) |
| COc1ccc(C2C=C(c3ccc(C)c(C)c3)Nc3ncnn32)c(OC)c1OC (stereo not drawn) | 11.7% (inactive) |
| CC(CCc1ccccc1)NC(=O)CSc1nnnn1C (stereo not drawn) | -18.6% (inactive) |
| CCN(CCNC(=O)C1CCN(c2nnc(-n3cccc3)s2)CC1)c1ccccc1 | -6.63% (inactive) |
| O=C(c1cnn2ccccc12)N(Cc1ccco1)C1CCCC1 | -4.11% (inactive) |
| CC(=O)Nc1nnc(C)s1 | -8.07% (inactive) |
| CCOCCCNC(=O)c1cccs1 | -4.17% (inactive) |
| CCc1nnc(NC(=O)CSc2nnc(Cc3cccn3C)n2C)s1 | 30.4% (inactive) |
| NC(=O)CSc1nnc(Cn2c(=O)sc3ccccc32)n1-c1ccccc1 | -0.84% (inactive) |
| CCSc1nnc(NC(=O)C(C)C)s1 | -5.11% (inactive) |
| Cc1ccc2oc3c(c(=O)c2c1)C(c1cccc(Cl)c1)N(CCCN1CCOCC1)C3=O (stereo not drawn) | 2.74% (inactive) |
| O=S(=O)(NC1CCCCC1)c1cccc(-c2nnc(-c3ccccc3)o2)c1 | -20.6% (inactive) |
| COc1ccc(CN2CCNC(=O)C2CC(=O)O)cc1OC (stereo not drawn) | -7.95% (inactive) |
| COc1ccc2c(Cl)c(C(=O)NC3CCS(=O)(=O)C3)sc2c1 (stereo not drawn) | -6.69% (inactive) |
| O=C(Cn1cc2c(n1)CCCCC2)NCc1ccccn1 | -16.1% (inactive) |
| Cn1cccc1Cc1nnc(SCC(=O)NC2CCCCC2)n1CCc1ccccc1 | 23.6% (inactive) |
| CCc1ccc(C2CC(c3ccccc3)Nc3nc(N)nn32)cc1 (stereo not drawn) | -6.06% (inactive) |

Experiment: viability gain of MRP-1-high H69AR cells under doxorubicin, pilot screen, MRP-1 activator project, CellTiter-Glo, duplicate (AID 807);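 note: compound pretreatment 18-22 h then 72 h combined with doxorubicin; 0% = doxorubicin alone and 100% = vehicle without doxorubicin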
Details: H69AR viability with doxorubicin, CellTiter-Glo luminescence; at 10 µM; stronger effect = higher value

| Structure (SMILES) | viability increase |
| --- | --- |
| CC(=O)Nc1sc(C)c(C)c1CN1CCN(S(=O)(=O)c2ccccc2)CC1 | -2.28% (inactive) |
| CC(C)CC(=O)Nc1ccc(C(=O)COc2ccc(-c3nnco3)cc2)cc1 | 0.84% (inactive) |
| C=CCSC1=N/C(=C\c2ccc(C)o2)C(=O)S1 | -3.69% (inactive) |
| Cc1ccc(-c2nn3c(C)nnc3s2)cc1NC(=O)c1ccco1 | -5.34% (inactive) |
| CCN(CC)P1(=O)OC(c2cc(OC)c(OC)c(OC)c2)=Nc2c1c(C)nn2-c1ccccc1 (stereo not drawn) | -2.38% (inactive) |
| CCc1ccc(NC(=O)c2ccc3c(c2)C(=O)N(Cc2ccco2)C3=O)cc1 | -2.41% (inactive) |
| CSC1=NCCN1C(=O)c1ccc(Br)o1 | 2.54% (inactive) |
| COc1ccccc1NC(=O)C1C2C=CC3(CN(Cc4cccnc4)C(=O)C13)O2 (stereo not drawn) | 0.16% (inactive) |
| Cn1c(Cn2c(=O)sc3ccccc32)nnc1SCC(=O)NCc1ccccc1Cl | -1.32% (inactive) |
| CCN1C(=O)c2ccccc2S(=O)c2ccc(C(=O)N3CCCC3)cc21 (stereo not drawn) | -1.58% (inactive) |
| Cc1ccccc1CSc1nnc(Cn2c(=O)sc3ccccc32)n1C | 1.46% (inactive) |
| O=C(NCc1ccccn1)C1CC(=O)N(C2CCCC2)C1 (stereo not drawn) | 1.73% (inactive) |
| COc1ccccc1NC(=O)C1=C(C)NC(=O)NC1c1cccc(OC)c1OC (stereo not drawn) | -2.1% (inactive) |
| CCOC(=O)C1CCCN(C(=O)c2cn(CC)c3ccc(S(=O)(=O)N(C)C)cc3c2=O)C1 (stereo not drawn) | -0.67% (inactive) |
| CCCOC(=O)CSC1=C(C#N)C(c2ccccc2Cl)CC(=O)N1 (stereo not drawn) | -1.57% (inactive) |
| COc1ccc(S(=O)(=O)Cc2ccc(C(=O)N3CCCC3)o2)cc1 | -1.61% (inactive) |
| CC(C)n1c(CCCO)nc2ccccc21 | -1.64% (inactive) |
| Cn1c(SCc2nc3ccccc3[nH]2)nnc1-c1cccnc1 | -2.45% (inactive) |
| O=C(NC1CCCCC1)C1CCN(S(=O)(=O)c2cccc3cccnc23)CC1 | -0.83% (inactive) |
| Cc1cc(OCc2ccc(F)cc2)nc(-c2ccccc2O)n1 | 2.19% (inactive) |

| Structure (SMILES) | viability increase |
| --- | --- |
| CCC(=O)N=c1sc2cc(F)cc(F)c2n1C | -5.39% (inactive) |
| CCOc1ccc(C2CC(=O)NC(SC)=C2C#N)cc1 (stereo not drawn) | -2.65% (inactive) |
| COc1cc(OC)cc(-c2cc3nc(C)c(CCC(=O)O)c(C)n3n2)c1 | -2.31% (inactive) |
| COc1ccc(C2C=C(c3ccc(C)c(C)c3)Nc3ncnn32)c(OC)c1OC (stereo not drawn) | -4.29% (inactive) |
| CC(CCc1ccccc1)NC(=O)CSc1nnnn1C (stereo not drawn) | -1.52% (inactive) |
| CCN(CCNC(=O)C1CCN(c2nnc(-n3cccc3)s2)CC1)c1ccccc1 | -3.79% (inactive) |
| O=C(c1cnn2ccccc12)N(Cc1ccco1)C1CCCC1 | -3.08% (inactive) |
| CC(=O)Nc1nnc(C)s1 | -2.11% (inactive) |
| CCOCCCNC(=O)c1cccs1 | -1.31% (inactive) |
| CCc1nnc(NC(=O)CSc2nnc(Cc3cccn3C)n2C)s1 | -1.23% (inactive) |
| NC(=O)CSc1nnc(Cn2c(=O)sc3ccccc32)n1-c1ccccc1 | -0.83% (inactive) |
| CCSc1nnc(NC(=O)C(C)C)s1 | 1.51% (inactive) |
| Cc1ccc2oc3c(c(=O)c2c1)C(c1cccc(Cl)c1)N(CCCN1CCOCC1)C3=O (stereo not drawn) | -3.81% (inactive) |
| O=S(=O)(NC1CCCCC1)c1cccc(-c2nnc(-c3ccccc3)o2)c1 | 0.12% (inactive) |
| COc1ccc(CN2CCNC(=O)C2CC(=O)O)cc1OC (stereo not drawn) | 1.18% (inactive) |
| COc1ccc2c(Cl)c(C(=O)NC3CCS(=O)(=O)C3)sc2c1 (stereo not drawn) | 2.14% (inactive) |
| O=C(Cn1cc2c(n1)CCCCC2)NCc1ccccn1 | -2.27% (inactive) |
| Cn1cccc1Cc1nnc(SCC(=O)NC2CCCCC2)n1CCc1ccccc1 | -2.17% (inactive) |
| CCc1ccc(C2CC(c3ccccc3)Nc3nc(N)nn32)cc1 (stereo not drawn) | 0.7% (inactive) |
